b-catenin transl – modulators of beta-catenin nuclear translocation, primary screen, imaging, HeLa cells, immunofluorescence, high-content | 0.3% of 190,000 active | nuclear translocation activity, % at 5 µM;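 active = nuclear translocation activity above 50% at 5 µM, with a well cell count of 50 or more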;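 also: per-cell ratio of nuclear to cytoplasmic median beta-catenin stain intensity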
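Read-out: Nuclear/cytoplasmic beta-catenin signal ratio, % activation | Assay system: Human HeLa cell line | Times: 24 h compound exposure at 37°C, 5% CO2 | Signal: Fluorescence imaging of beta-catenin antibody stain plus DAPI | Dosing: 5 µM primary, 0.02–20 µM confirmation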
ROMK mod – ROMK potassium channel modulators, primary screen, cell-based, thallium flux, MLSMR library; ATP-sensitive inward rectifier potassium channel 1 (Homo sapiens), P48048; Tet-inducible ROMK, thallium flux fluorescence; actives lie on both sides; B-score at 10 µM; 2% of 130,000 active; AID 1918, 2009;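 active = signal ratio slope over the read window, or its plate-corrected B-score, at least 3 SD from the plate mean, either direction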;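 also: B-score of the F/F0 ratio slope over 7 to 12 s after thallium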
Target sequence (P48048 whole entry, looked up): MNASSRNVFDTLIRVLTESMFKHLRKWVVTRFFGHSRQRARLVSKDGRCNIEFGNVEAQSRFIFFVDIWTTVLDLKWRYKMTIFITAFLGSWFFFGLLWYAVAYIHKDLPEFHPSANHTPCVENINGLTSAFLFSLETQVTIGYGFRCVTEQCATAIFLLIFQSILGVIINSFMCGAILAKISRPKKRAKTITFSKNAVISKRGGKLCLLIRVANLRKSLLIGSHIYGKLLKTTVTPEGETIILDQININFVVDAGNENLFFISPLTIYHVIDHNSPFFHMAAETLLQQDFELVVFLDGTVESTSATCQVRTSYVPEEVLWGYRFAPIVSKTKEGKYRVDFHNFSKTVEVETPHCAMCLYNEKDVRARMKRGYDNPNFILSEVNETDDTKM
MT stabilize HCS – microtubule stabilizers in HeLa cells, primary screen, imaging, high-content imaging | % tubulin-high responders, % at 10 µM | 0.83% of 200,000 active | HeLa tubulin immunostaining HCS, 24 h; share of cells brighter than vehicle mean+2SD;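 active = plate Z-score above 3 for both tubulin-high and condensed-nucleus cell shares, with cell loss under 80%, at 10 µM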;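 also: anti alpha tubulin signal scored within the nucleus-defined area of each cell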
ROMK retest – ROMK channel modulator hit retest, confirmation, cell-based, thallium flux, duplicate, resupplied hits; shares compounds with ROMK mod; fluorescence ratio; active compounds read low; normalized thallium flux (F/F0 slope) at 10 µM; 54% of 3,000 active; AID 1917, 2009;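 active = Flux at 10 µM at least 3 SD below or above vehicle control mean in one or both replicates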
Of the large screens only hits and unclear results are named; the others gave an inactive call (follow-up assays come after a bar, where shown). Hits are enriched below; roughly 1.9% of the tested compounds scored in any of these assays.

CCN(CC)C(=O)CSc1nc2ccccc2c(=O)n1CC1CCCCC1	none | ROMK retest 0.061
CCN1CCN(CCCNC(=O)c2ccc(/C=C3/Sc4ccccc4N(Cc4ccccc4F)C3=O)cc2)CC1	ROMK mod -3.3 | ROMK retest inactive
CCCCCN=CC1=C(O)CC(c2ccccc2)CC1=O (centres undefined)	none
Cn1cnc([N+](=O)[O-])c1NC(C)(C)C	none (no result: b-catenin transl)
CC1=C(C(=O)OCc2ccccc2)C(/C=C/c2ccccc2)N2C(=O)CCSC2=N1 (centres undefined)	ROMK mod -4.9 (no result: b-catenin transl) | ROMK retest inactive
CNC(=O)CN(c1ccc(OC)cc1)S(=O)(=O)c1ccc(F)cc1	none
COc1ccc(C2CC(c3ccc(F)cc3)n3nc(NC(=O)c4ccco4)nc3N2)cc1 (centres undefined)	none (no result: ROMK mod, MT stabilize HCS)
CCOC(=O)c1cc(C(=O)OCC)c(=O)[nH]c1N1CCCC1	none
O=C(O)Cc1ccc(N=Cc2c(O)ccc3ccccc23)cc1	none (no result: ROMK mod) | ROMK retest inactive
COc1ccc(S(=O)(=O)N2CCOCC2)cc1NC(=O)c1cccc2c(=O)c(C)c(-c3ccccc3)oc12	none (no result: ROMK mod)
Cc1ccc(OCc2ccc(C(=O)NCc3cccnc3)cc2)cc1C	none
CN(C)S(=O)(=O)c1cc(NC(=O)c2cc(=O)[nH]c3ccccc23)ccc1Cl	none
CCOc1cccc(/C=C2\NC(=S)N(c3ccccc3)C2=O)c1O	none (no result: ROMK mod, MT stabilize HCS) | ROMK retest 0.058
CCSC1=C(C#N)C(c2ccccc2OC)CC(=O)N1 (centres undefined)	none (no result: ROMK mod)
O=C(Oc1cccnc1)c1ccc(Cl)c(Cl)c1	ROMK mod -5.4 | ROMK retest inconclusive
COc1cccc(C2=CC(c3ccc(N(C)C)cc3)n3ncnc3N2)c1 (centres undefined)	none (no result: b-catenin transl)
O=C1N=C2SCCN2/C1=C\c1ccc(Cl)cc1	ROMK mod -7.58 | ROMK retest 0.0466
Cc1cccc(Cc2c(C)nc3c(C(=O)N4CCN(Cc5ccc6c(c5)OCO6)CC4)cnn3c2C)c1	none (no result: ROMK mod) | ROMK retest 0.046
CN(Cc1ccccc1)C(=O)c1ccccc1Br	ROMK mod -2.83 | ROMK retest 0.0662
COc1cc(/C=N/NC(=O)CN(Cc2ccco2)S(=O)(=O)c2ccccc2)ccc1O	none (no result: b-catenin transl)
COC(=O)[C@@]1(Cc2ccc(OC)cc2)[C@@H]2C(=CC(=O)[C@H]2CC(=O)C(=O)N(C)C)CN1C(=O)c1ccccc1	none
Fc1cccc(NC(=S)NCCCN2CCOCC2)c1	none (no result: ROMK mod)
CCCCCC1=CCC/C1=N\NC(=O)c1ccc2c(c1)OCO2	none
Cc1nn2c(COc3ccc(NC(=O)C(C)C)cc3)nnc2c2ccccc12	none
CC1Cc2ccccc2N1C(=O)CSc1nnc(Cc2ccccc2)n1CCc1ccccc1 (centres undefined)	ROMK mod -3.9 | ROMK retest 0.062
Cc1c(Br)c(C(=O)NCc2cc3cc(Cl)ccc3[nH]2)nn1C	none
Cc1cc(C)nc(/N=C2\NC(=O)CC(C(=O)O)N2c2ccc(Oc3ccccc3)cc2)n1 (centres undefined)	none (no result: b-catenin transl, ROMK mod)
Cc1nc2ccccc2nc(=O)c1NNc1ccccc1	ROMK mod 6.37 | ROMK retest inconclusive
Cc1ccc(C2=Nc3cccnc3C(c3ccccc3)=NN2)cc1	none
O=C1NC(Cc2c[nH]c3ccccc23)C(=O)N1Cc1ccc(CN2C(=O)NC(Cc3c[nH]c4ccccc34)C2=O)cc1 (centres undefined)	ROMK mod -3.9 | ROMK retest 0.065
N#CCN1C(=O)C2CCCN2c2ccc(S(=O)(=O)N3CCOCC3)cc21 (centres undefined)	none
Cc1[nH]c2ccccc2c1C(=O)CN1CC(C)OC(C)C1 (centres undefined)	none (no result: ROMK mod, MT stabilize HCS)
O=C(c1ccncc1)c1ccc(N2CCN(C3CC(=O)N(Cc4cccs4)C3=O)CC2)cc1 (centres undefined)	none (no result: ROMK mod) | ROMK retest 0.06
O=C(COc1ccccc1F)NCc1ccc(-n2cccc2)cc1	none (no result: ROMK mod)
CS(=O)(=O)n1nc(-c2ccc(Cl)cc2)nc1N	none
Cn1cc(/C=C(\C#N)C(=O)Nc2ncc(Cc3cccc(Cl)c3)s2)c2ccccc21	ROMK mod -2.43 | ROMK retest 0.0592
CCN1CC=C2C(C#N)=C(N)C(C#N)(C#N)C(CCc3ccccc3)C2C1 (centres undefined)	none (no result: ROMK mod) | ROMK retest 0.057
CCC(=O)NC1(Cc2ccc(O)cc2)CCCCC1	none
O=C1CCN(S(=O)(=O)c2ccc(Br)cc2)CCN1	none
Cc1ccc(S(=O)(=O)CC(=O)c2ccc([N+](=O)[O-])cc2)cc1	none (no result: ROMK mod, MT stabilize HCS) | ROMK retest inactive
Cc1nn(-c2ccccc2)c(-c2ccccc2[N+](=O)[O-])c1C(=O)O	none (no result: ROMK mod, MT stabilize HCS)
CC(C)(CC(=O)O)CC(=O)NCc1c(Cl)cccc1Oc1ccccc1	none (no result: ROMK mod, MT stabilize HCS)
CNC(=O)CSc1nnc(SCCC(=O)O)s1	none
CCCCCC(=O)Cc1cc(O)cc2c1C(=O)Oc1cc(O)c(C(=O)O)c(CCCCC)c1O2	none (no result: ROMK mod, MT stabilize HCS)
CC(=O)C(Sc1ncnc2c1nnn2-c1ccc(F)cc1)C(=O)N(C)C (centres undefined)	none (no result: b-catenin transl, ROMK mod) | ROMK retest inactive
COc1ccc(C=C2c3ccccc3C(=O)c3ccccc32)c(OC)c1	b-catenin transl 82, ROMK mod 2.8 (no result: MT stabilize HCS) | ROMK retest inactive
N=c1c2c(-c3ccccc3)c(-c3ccccc3)n(Cc3ccco3)c2ncn1CCCn1ccnc1	ROMK mod -5.57 | ROMK retest 0.0485
Cn1cc([N+](=O)[O-])c(C(=O)NCc2cc3cc(Cl)ccc3[nH]2)n1	ROMK mod 3.4 (no result: b-catenin transl) | ROMK retest inactive
Cc1ccc(S(=O)(=O)N(Cc2ccc(Cl)cc2)c2ccccc2C(=O)NCc2ccco2)cc1	none (no result: ROMK mod)
Cc1ccc(NC2=CC(=O)CC(c3ccc(Cl)cc3)C2)cc1 (centres undefined)	none (no result: ROMK mod)
CC1(C)Cc2nc3sc4c(SCC(=O)O)ncnc4c3cc2CO1	none (no result: ROMK mod, MT stabilize HCS)
Cc1ccc2c(n1)sc1c(-c3ccccc3)c(C#N)c(N)nc12	none (no result: ROMK mod)
O=S(=O)(c1cnc[nH]1)N1CCc2ccccc21	none (no result: ROMK mod)
O=C(/C=C\c1ccco1)Nc1nc(-c2ccc3ccccc3c2)cs1	none (no result: ROMK mod)
CCOC(=O)C(NC(C)=O)C(=O)Nc1ccc(C(C)(C)C)cc1 (centres undefined)	ROMK mod 3.47 | ROMK retest inactive
CCc1ccccc1N(C(C)=O)c1nc(CN=C=S)cs1	none
O=C(N/N=C/c1ccccc1O)C1(O)c2ccccc2-c2ccccc21	none
CC1CCN(C(=O)CSCC(=O)Nc2nc(-c3cccs3)cs2)CC1	none (no result: ROMK mod) | ROMK retest 0.065
N#Cc1nc(-c2cccc3ccccc23)oc1NCCN1CCCCC1	ROMK mod -3.4 | ROMK retest 0.065
COc1ccc(C/C(C)=N/NS(=O)(=O)c2ccc(Br)cc2)cc1	none
O=C(NC(=S)NCc1cccnc1)c1cccc2ccccc12	none
COc1ccccc1NS(=O)(=O)c1cccc(N=C2N=C(N)c3ccccc32)c1	none (no result: ROMK mod) | ROMK retest inactive
CCN(CC(=O)Nc1c(F)cccc1F)C(=O)CCc1ccc(OC)cc1	none
CC(=O)c1cccc(NC(=O)CN(C)Cc2ccc(OC(F)F)cc2)c1	none (no result: ROMK mod, MT stabilize HCS)
OCC1(Cc2ccccc2)CCN(C2CCN(c3ccc(F)c(F)c3)CC2)CC1	none (no result: ROMK mod)
COCc1cc(C)nc(OC)c1C(N)=O	none
